Experimental data published in publication PMC2156157 (The Journal of Cell Biology, 1999).

Tests used:
Assay type in all cases: cell-based, human
EBP50 = assay: coimmunoprecipitation with EBP50 antisera from 16HBE14o− lysates; settings: 16HBE14o− lysates (wild type or stably expressing GFP chimera), immunoblot
Outline: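 16HBE14o− cells were wild type or stable lines expressing GFP-YAP65 or GFP-YAP65 lacking the last four residues (G418 400 µg/ml; ≥2 clones). Cells were lysed in RIPA. Rabbit anti-EBP50, preimmune serum or normal rabbit IgG (2 µg) was prebound to protein A beads. Lysate (~300 µg or ~200 µg) was incubated for 4–12 h at 4°C. Beads washed three times in RIPA; 10% SDS-PAGE; immunoblot with anti-YAP65 or anti-ezrin (1:1,000); 10–20% input.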

c-Yes = settings: 16HBE14o− on transwell filters, mouse anti–c-Yes (1:100), XZ confocal
Outline: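 16HBE14o− clones stably expressing GFP-YAP65 chimeras were selected with G418 and screened by fluorescence and anti-GFP blot. Cells were grown to confluence on transwell filters and fixed in 4% paraformaldehyde. After blocking (milk/BSA/0.1% Triton X-100, 3 h), they were stained with mouse anti-c-Yes (1:100) and fluorescent secondary antiserum, then scanned in XZ by confocal microscopy. At least two independent clones per line were analysed.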

[1] = system: apical membrane of airway epithelial cells; settings: 16HBE14o− cells on transwell filters 7–10 d after confluence, confocal
Outline: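 Samples were 16HBE14o− filters (7–10 d post-confluence) or primary nasal cultures (air-liquid interface, 40–50 d). Fixation was 4% paraformaldehyde, 5–20 min, room temperature. Blocking used milk/BSA/Triton (16HBE14o−) or 10–20% goat serum (primary). Primary antisera ran 4–12 h: ezrin 1:300, ZO-1 1:200, EBP50 1:500 or 1:200, YAP65 1:300 or 1:200. Primary cultures also got 70 nM FITC-phalloidin. Texas red/FITC secondaries, XZ confocal imaging.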

B1: GFP-YAP65: GFP fused in-frame with YAP65 (protein)
chain: MDPGQQPPPQPAPQGQGQPPSQPPQGQGPPSGPGQPAPAATQAAPQAPPAGHQIVHVRGDSETDLEALFNAVMNPKTANVPQTVPMRLRKLPDSFFKPPEPKSHSRQASTDAGTAGALTPQHVRAHSSPASLQLGAVSPGTLTPTGVVSGPAATPTAQHLRQSSFEIPDDVPLPAGWEMAKTSSGQRYFLNHIDQTTTWQDPRKAMLSQMNVTAPTSPPVQQNMMNSASAMNQRISQSAPVKQPPPLAPQSPQGGVMGGSNSNQQQQMRLQQLQMEKERLRLKQQELLRQVRPQELALRSQLPTLEQDGGTQNPVSSPGMSQELRTMTTNSSDPFLNSGTYHSRDESTDSGLSMSSYSVPRTPDDFLNSVDEMDTGDTINQSTLPSQQNRFPDYLEAIPGTNVDLGTLEGDGMNIEGEELMPSLQEALSSDILNDMESVLAATKLDKESFLTWL
modifications: left off: GFP, end not stated, kept
presence in EBP50 immunoprecipitates (EBP50): present in EBP50 immunoprecipitates | c-Yes distribution in cells stably overexpressing the chimera (c-Yes): c-Yes was accumulated at the apical membrane

B2: EBP50: ERM-binding phosphoprotein 50 kD; two PDZ domains (protein)
chain: MSADAAAGAPLPRLCCLEKGPNGYGFHLHGEKGKLGQYIRLVEPGSPAEKAGLLAGDRLVEVNGENVEKETHQQVVSRIRAALNAVRLLVVDPETDEQLQKLGVQVREELLRAQEAPGQAEPPAAAEVQGAGNENEPREADKSHPEQRELRPRLCTMKKGPSGYGFNLHSDKSKPGQFIRSVDPDSPAEASGLRAQDRIVEVNGVCMEGKQHGDVVSAIRAGGDETKLLVVDRETDEFFKKCRVIPSQEHLNGPLPVPFTNGEIQKENSREALAEAALESPRPALVRSASSDTSEELNSQDSPPKQDSTAPSSTSSSDPILDFNISLAMAKERAHQKRSSKRAPQMDWSKKNELFSNL
modifications: left off: GST, end not stated, kept
localization of endogenous protein [1]: preferentially accumulated at the apical membrane
